# In PubChem BioAssay AID743257 (The Scripps Research Institute Molecular Screening Center, 2014):
# Screen size: about 2,900 compounds; about 1,900 (66%) were called active. The set was probably picked from earlier hits. These entries were drawn from the full list. Values without a mark were called inactive.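 The calls were made as follows: active = mean inhibition across replicates above the hit cutoff set in the primary screen (cut at about 8.5% in these data); inactive = the rest.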
# Target: Disintegrin and metalloproteinase domain-containing protein 17 (Homo sapiens) (UniProt P78536)
# Test: inhibition of human ADAM17 protease activity – biochemical, QFRET peptide cleavage, confirmation (AID 743257);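 also: 0% = DMSO wells and 100% = marimastat wells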
# Conditions: recombinant ADAM17, EDANS/DABCYL QFRET peptide cleavage; at 6.95 µM; active compounds read high
# How it was run: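 Assay system – human ADAM17 enzyme, FRET peptide cleavage · Read-out – percent inhibition · Schedule – 30 min preincubation, 3 h reaction · Buffer or medium – 50 mM HEPES buffer, pH 7.5, with 0.01% Brij · Controls – DMSO wells and 1 µM marimastat wells as references · Measured by – fluorescence at ex 359 nm, em 460 nm · Dosing – 6.95 µM compound, single dose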
# Chain of Disintegrin and metalloproteinase domain-containing protein 17 (Homo sapiens) (P78536 215-824 limits assumed): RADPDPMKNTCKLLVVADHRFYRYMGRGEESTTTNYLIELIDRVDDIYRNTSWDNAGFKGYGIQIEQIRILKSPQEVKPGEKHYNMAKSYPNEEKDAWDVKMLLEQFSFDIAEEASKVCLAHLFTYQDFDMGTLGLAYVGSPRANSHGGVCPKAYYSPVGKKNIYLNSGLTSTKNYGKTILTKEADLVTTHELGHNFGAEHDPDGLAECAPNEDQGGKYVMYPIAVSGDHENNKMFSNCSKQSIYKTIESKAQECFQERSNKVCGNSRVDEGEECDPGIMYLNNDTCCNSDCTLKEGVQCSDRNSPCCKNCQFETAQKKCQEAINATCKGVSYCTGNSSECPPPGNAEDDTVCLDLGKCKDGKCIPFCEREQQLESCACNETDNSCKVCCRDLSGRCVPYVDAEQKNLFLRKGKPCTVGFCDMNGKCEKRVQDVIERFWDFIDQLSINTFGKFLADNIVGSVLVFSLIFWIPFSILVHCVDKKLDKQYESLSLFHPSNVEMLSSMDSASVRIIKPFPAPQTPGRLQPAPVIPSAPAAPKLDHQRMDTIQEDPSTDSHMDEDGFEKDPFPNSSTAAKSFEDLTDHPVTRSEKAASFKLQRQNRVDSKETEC
row,SMILES,inhibition
1,CCCN(CC(=O)NC(=O)NC1CCCCC1)CC(=O)Nc1cc(Cl)ccc1Cl,17.5% (active)
2,COc1cccc(/C=N/NC(=O)c2cccc([N+](=O)[O-])c2)c1OS(=O)(=O)c1ccc(C)cc1,13.8% (active)
3,O=C1[C@H]2[C@@H](c3ccc(C(F)(F)F)cc3)N[C@]3(CCCN(Cc4ccc(Br)cc4)C3=O)[C@H]2C(=O)N1Cc1ccccc1,19.6% (active)
4,Cc1ccc(OCCOCCOc2ccc(Br)cc2/C=N\NC(=O)c2ccncc2)cc1,16.2% (active)
5,CCc1cccc(NC(=O)COC(=O)C2CCN(c3ccc(C(F)(F)F)cn3)CC2)c1,16.5% (active)
6,O=C(CSc1nnc(Nc2ccccc2)s1)Nc1cccnc1Cl,4.72%
7,CC(C)(C)OC(=O)CNC(=O)c1[nH]cnc1C(=O)N[C@@H](Cc1ccccc1)C(=O)OCc1ccccc1,20.1% (active)
8,C=C(C)COc1ccc(-c2n[nH]c(C)c2-c2ccccc2)c(O)c1,20.8% (active)
9,O=C(OCc1ccc(-c2ccccc2)cc1)c1cccc(O)c1,15.7% (active)
10,Clc1ccc(C(Cn2ccnc2)OCc2ccsc2Cl)c(Cl)c1 (configuration not stated),9.7% (active)
11,CN(C)S(=O)(=O)c1cccc(NC(=O)COC(=O)C2(c3ccccc3F)CCCC2)c1,14.1% (active)
12,COc1cc(/C=N/n2c(C)n[nH]c2=S)ccc1OCc1ccccc1,0.43%
13,O=C1/C(=C\c2ccsc2)NC(=S)N1c1ccccc1,8.92% (active)
14,COCCNC(=O)C(c1ccc(C)o1)N(Cc1ccccc1)C(=O)Cn1nnc2ccccc21 (configuration not stated),1.74%
15,COc1ccc(-c2ccc(CN3C(CC(C)C)C(=O)N(Cc4cn(CC5CCCCC5)nn4)CCS3(=O)=O)cc2)cc1 (configuration not stated),13.1% (active)
16,Cc1ccc(C)c(NC(=S)NNC(=S)Nc2ccc(C(C)C)cc2)c1,17.9% (active)
17,O=C(CC1SC(=Nc2ccccc2)N(Cc2ccccn2)C1=O)Nc1cccc(Cl)c1 (configuration not stated),18.4% (active)
18,Cc1ccc(S(=O)(=O)NCCSc2ccccc2)cc1[N+](=O)[O-],7.81%
19,COc1ccc(C(=O)NN2C(=O)C3C(c4ccccc4)C=CC(c4ccccc4)C3C2=O)cc1 (configuration not stated),14% (active)
20,O=C(Nc1ccc(C(=O)NCc2ccccc2Cl)cc1)C1=CSCCO1,4.43%
21,C#CCN(C[C@H]1[C@H](OC(=O)NC2CCCC2)[C@H](OC(=O)NC2CCCC2)C[C@H]2C(=O)N(c3ccccc3)C(=O)[C@@H]12)S(=O)(=O)c1ccc(C)cc1,8.59%

row,SMILES,inhibition
1,CN(C(=O)c1cccc(NC(=O)Cc2cccc([N+](=O)[O-])c2)c1)C1CCCCC1,8.38%
2,COc1cc(C2CC(=O)N3CN(Cc4ccccc4)CSC3=C2C#N)ccc1OCc1ccccc1 (configuration not stated),15.8% (active)
3,O=C(COC(=O)CCCSc1nc2ccccc2[nH]1)Nc1ccc(Oc2ccccc2)cc1,21.9% (active)
4,CC1(Cc2cccc(C#N)c2)C(=O)Nc2ccc(-c3cccc(C(F)(F)F)c3)cc21 (configuration not stated),16.4% (active)
5,CC(=O)Nc1ccc(S(=O)(=O)N2CCN(CCCOc3cc(C)ccc3C)CC2)cc1,9.43% (active)
6,Cc1ccc(S(=O)(=O)N2CCN(C(=O)COC(=O)c3c(C)cc(C)cc3C)CC2)c(C)c1,9.17% (active)
7,Cc1ccc(Cn2nnc3c(=O)[nH]c(C4CCN(S(=O)(=O)/C=C/c5ccccc5)CC4)nc32)cc1,20.1% (active)
8,COc1ccc(-c2cc(C3CCN(c4ncccc4[N+](=O)[O-])CC3)[nH]n2)cc1,13.2% (active)
9,O=C(COC(=O)c1ccccc1)Nc1ccccc1Sc1ccccc1,10.7% (active)
10,CCOC(=O)c1cccc(NC(=O)CN(C)S(=O)(=O)c2ccc(-c3cocn3)s2)c1,6.09%
11,Cc1ccc(/C=N/NC(=O)CSc2nc3ccccc3o2)cc1,6%
12,NNC(=O)C1CCCn2c1nc1sc3c(c1c2=O)CCCC3 (configuration not stated),1.06%
13,O=C(CSCc1ccc(Br)cc1)Nc1ccc(S(=O)(=O)N2CCCCCC2)cc1,12.6% (active)
14,O=C1NC(=O)C(c2ccc(Cl)cc2)N1 (configuration not stated),13.7% (active)
15,COc1ccc(C(CNC(=O)c2cc(S(=O)(=O)Nc3cccc(C)c3)ccc2C)N2CCCC2)cc1 (configuration not stated),2.1%
16,Cc1ccc(-n2c(COc3ccccc3)nnc2SCC(=O)Nc2ccc3c(c2)OCCO3)cc1,15.9% (active)
17,C=CC(COCc1ccccc1)N(CC(=O)OC)S(=O)(=O)c1cc(Br)ccc1OC (configuration not stated),10.1% (active)
18,COc1ccc(S(=O)(=O)Nc2ccc(O)c(Sc3nc4ccccc4s3)c2)cc1,10.7% (active)
19,Cc1ccccc1C(=O)Nc1ccccc1Sc1ccccc1,8.42%
20,CC(C)Oc1cc(F)ccc1-c1cc(C(=O)Nc2cccc(Cl)c2)[nH]n1,14.6% (active)
21,CS(=O)(=O)Nc1cccc(C2=NN(S(=O)(=O)c3ccccc3)C(c3cccs3)C2)c1 (configuration not stated),6.85%
